Data on nine molecules can be found in ChEMBL document CHEMBL1154611 (J Med Chem, 2009).

The MIC is the lowest concentration that inhibits growth of the organism. A lower MIC goes with greater potency. As usually defined, the inhibition is the drop in the measured response relative to a control, in per cent. In general, EC50 refers to the midpoint of the concentration-response curve. As a reminder, the IC50 is the point on the concentration scale where inhibition reaches its midpoint. Low values mean inhibition by little substance, high ones a need for much substance.

≈ marks a conversion by molar mass, not a printed value. Calls of active or inactive are those of the source. No cut-off for these calls is given here.

For data set [1], the system named is Streptococcus pneumoniae. Nature of the data set: Antibacterial activity against erythromycin-sensitive Streptococcus pneumoniae ATCC 6301. The data set is classed as functional. In outline:
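MIC, the minimal growth inhibitory concentration, was determined in routine screening against the highly erythromycin-sensitive strain Streptococcus pneumoniae ATCC6301.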

Data set [2] deals with T1, hERG (KCNH2) (Homo sapiens, UniProt Q12809). Nature of the data set: Inhibition of human ERG expressed in HEK cells at 300 uM. The data set is classed as cell-based, HEK293. The following applies: HEK cells expressing human ERG.
T1 sequence (Q12809 whole entry): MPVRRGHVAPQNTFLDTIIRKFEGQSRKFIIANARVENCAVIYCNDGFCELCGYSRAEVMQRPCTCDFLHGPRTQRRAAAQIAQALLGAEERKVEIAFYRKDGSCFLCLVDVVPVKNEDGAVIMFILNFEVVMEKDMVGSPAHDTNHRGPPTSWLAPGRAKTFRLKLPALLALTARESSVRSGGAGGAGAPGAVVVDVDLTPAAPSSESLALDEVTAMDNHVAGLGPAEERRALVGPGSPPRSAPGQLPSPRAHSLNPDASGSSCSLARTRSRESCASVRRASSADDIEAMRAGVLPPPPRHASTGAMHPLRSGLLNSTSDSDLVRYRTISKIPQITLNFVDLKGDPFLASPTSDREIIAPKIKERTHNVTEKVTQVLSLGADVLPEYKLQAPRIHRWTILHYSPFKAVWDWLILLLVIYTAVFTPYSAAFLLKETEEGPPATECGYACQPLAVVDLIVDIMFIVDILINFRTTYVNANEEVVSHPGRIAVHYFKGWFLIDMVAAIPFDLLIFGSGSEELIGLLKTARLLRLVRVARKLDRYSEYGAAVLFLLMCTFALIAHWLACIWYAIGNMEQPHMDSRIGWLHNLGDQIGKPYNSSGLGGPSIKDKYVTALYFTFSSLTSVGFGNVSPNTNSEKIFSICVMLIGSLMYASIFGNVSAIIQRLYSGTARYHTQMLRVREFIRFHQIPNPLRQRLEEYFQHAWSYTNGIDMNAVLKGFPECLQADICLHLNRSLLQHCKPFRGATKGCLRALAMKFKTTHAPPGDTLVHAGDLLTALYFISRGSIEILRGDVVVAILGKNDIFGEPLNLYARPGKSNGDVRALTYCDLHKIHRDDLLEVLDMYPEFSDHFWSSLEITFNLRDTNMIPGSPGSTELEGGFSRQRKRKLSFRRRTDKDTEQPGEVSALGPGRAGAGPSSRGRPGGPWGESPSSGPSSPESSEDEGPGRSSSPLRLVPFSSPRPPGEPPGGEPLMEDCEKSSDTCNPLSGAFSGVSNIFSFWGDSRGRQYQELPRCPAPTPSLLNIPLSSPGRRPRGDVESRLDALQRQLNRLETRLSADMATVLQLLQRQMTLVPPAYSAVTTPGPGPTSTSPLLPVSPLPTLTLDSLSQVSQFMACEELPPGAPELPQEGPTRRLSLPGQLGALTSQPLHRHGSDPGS
Another data set addresses Motilin receptor (Oryctolagus cuniculus, UniProt A5A4K8). As to the kind of experiment: Agonist activity at motilin receptor in rabbit smooth muscle assessed as maximal possible tissue contraction. The data set is classed as functional. In a few lines: (§1)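 Rabbit smooth muscle contractility assay. EC50 is the concentration giving 50% of the maximal possible contraction. Tachyphylaxis is the % contractile response to an EC90 drug concentration after three cycles of administration and washout.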

Data set [3] addresses T1, hERG (KCNH2). As to the kind of experiment: Inhibition of human ERG expressed in HEK cells at 30 uM. The data set is classed as cell-based, HEK293. The note with it: HEK cells expressing human ERG.
For data set [4], the target named is Motilin receptor (Oryctolagus cuniculus) (UniProt A5A4K8). As to the kind of experiment: Agonist activity at motilin receptor in rabbit smooth muscle assessed as tachyphylaxis at EC90 concentration after 4th dose. The data set is classed as functional. In outline: as §1
Chain of Motilin receptor (Oryctolagus cuniculus) (A5A4K8 as listed by the source): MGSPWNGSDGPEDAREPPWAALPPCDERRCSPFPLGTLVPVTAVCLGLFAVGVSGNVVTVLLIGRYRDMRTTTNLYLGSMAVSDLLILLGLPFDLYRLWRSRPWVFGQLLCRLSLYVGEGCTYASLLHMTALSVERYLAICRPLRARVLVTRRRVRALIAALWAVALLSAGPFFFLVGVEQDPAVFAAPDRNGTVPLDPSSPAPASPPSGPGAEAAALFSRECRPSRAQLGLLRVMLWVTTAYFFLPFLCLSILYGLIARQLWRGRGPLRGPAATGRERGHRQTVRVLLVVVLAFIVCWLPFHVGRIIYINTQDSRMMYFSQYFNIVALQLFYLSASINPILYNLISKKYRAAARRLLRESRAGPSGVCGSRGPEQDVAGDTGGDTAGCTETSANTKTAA
Data set [5] addresses Voltage-gated inwardly rectifying potassium channel KCNH2 (Homo sapiens, UniProt Q12809). As to the kind of experiment: Inhibition of human ERG expressed in HEK cells. The data set is classed as cell-based, HEK293.
Data set [6] can be described thus: Ratio of IC50 for human ERG to EC50 for rabbit motilin receptor agonism. The data set is classed as functional. In a few lines: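 The motilin EC50 came from the rabbit smooth muscle contraction assay, and the ratio of the two served as a cardiovascular safety predictor.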
The next data set has as its system Moraxella catarrhalis. Nature of the data set: Antimicrobial activity against Moraxella catarrhalis. The data set is classed as functional, organism-based. In a few lines: (§2)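 MIC was determined across a panel of about 200 clinical isolates from a variety of specimens held in a university clinical microbiology collection, with about 10 isolates per species. The panel covers gut flora and organisms commonly known to develop antibiotic resistance.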

The next data set relates to Clostridium perfringens. As to the kind of experiment: Antimicrobial activity against Clostridium perfringens. The data set is classed as functional, organism-based. In outline: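 MIC determined across a panel of about 200 clinical strains that represent gut flora and species known to develop antibiotic resistance. The panel included about 10 Clostridium perfringens isolates, taken from a variety of clinical specimens and held in the University of Rochester Medical Center clinical microbiology collection.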

Data set [7] concerns Streptococcus pneumoniae. As to the kind of experiment: Antimicrobial activity against Streptococcus pneumoniae. The data set is classed as functional, organism-based. In outline:
as §2

A further data set concerns Lactobacillus sp. As to the kind of experiment: Antimicrobial activity against Lactobacillus sp. The data set is classed as functional, organism-based. In a few lines:
as §2

The test system of another data set is Cutibacterium acnes. As to the kind of experiment: Antimicrobial activity against Propionibacterium acnes. The data set is classed as functional, organism-based.
The next data set has as its system Bacteroides fragilis. As to the kind of experiment: Antimicrobial activity against Bacteroides fragilis. The data set is classed as functional, organism-based. In outline: as §2
A further data set has as its system Enterococcus faecium. As to the kind of experiment: Antimicrobial activity against Enterococcus faecium. The data set is classed as functional, organism-based. In outline: as §2
The test system of a further data set is Clostridioides difficile. Nature of the data set: Antimicrobial activity against Clostridium difficile. The data set is classed as functional, organism-based. In outline: as §2
Another data set has as its system Staphylococcus aureus. Nature of the data set: Antimicrobial activity against Staphylococcus aureus. The data set is classed as functional, organism-based. In a few lines:
as §2

For the next data set, the system named is Staphylococcus. Nature of the data set: Antimicrobial activity against Staphylococcus coagulase. The data set is classed as functional, organism-based. In outline: as §2
The next data set has as its system Haemophilus influenzae. Nature of the data set: Antimicrobial activity against Haemophilus influenzae. The data set is classed as functional, organism-based. In outline: as §2
The next data set concerns Klebsiella pneumoniae. Nature of the data set: Antimicrobial activity against Klebsiella pneumoniae. The data set is classed as functional, organism-based. In outline:
as §2

The next data set concerns Escherichia coli. As to the kind of experiment: Antimicrobial activity against Escherichia coli. The data set is classed as functional, organism-based. In outline:
as §2

Another data set has as its system Corynebacterium sp. As to the kind of experiment: Antimicrobial activity against Corynebacterium sp. The data set is classed as functional, organism-based. In a few lines:
as §2

A further data set deals with Streptococcus equinus. As to the kind of experiment: Antimicrobial activity against Streptococcus bovis. The data set is classed as functional, organism-based. In a few lines:
as §2

In a further data set the test system is Streptococcus pyogenes. Nature of the data set: Antimicrobial activity against Streptococcus pyogenes. The data set is classed as functional, organism-based. In a few lines:
as §2

Another data set relates to Corynebacterium jeikeium. Nature of the data set: Antimicrobial activity against Corynebacterium jeikeium. The data set is classed as functional, organism-based. In a few lines:
as §2

Another data set deals with Enterococcus faecalis. Nature of the data set: Antimicrobial activity against Enterococcus faecalis. The data set is classed as functional, organism-based. In a few lines:
as §2

For a further data set, the system named is Proteus mirabilis. As to the kind of experiment: Antimicrobial activity against Proteus mirabilis. The data set is classed as functional, organism-based. In a few lines:
as §2

Another data set deals with Micrococcus luteus. As to the kind of experiment: Antimicrobial activity against Micrococcus luteus. The data set is classed as functional, organism-based. In outline:
as §2

Chain of Motilin receptor (A5A4K8 whole entry): as the sequence (A5A4K8 as listed by the source) above
Chain of Voltage-gated inwardly rectifying potassium channel KCNH2 (Q12809 whole entry): as the sequence (Q12809 whole entry) above

Turning to `CC[C@H]1OC(=O)[C@H](C)[C@@H](O[C@H]2C[C@@](C)(OC)[C@@H](O)[C@H](C)O2)[C@H](C)[C@@H](O[C@@H]2O[C@H](C)C[C@H](N(C)C(C)C)[C@H]2O)[C@](C)(O)C[C@@H](C)[C@H](OCC(=O)NCCO)[C@H](C)[C@@H](O)[C@]1(C)O`, inhibition of growth with Streptococcus pneumoniae [1] (MIC) required 128 µg/mL (≈ 148 µM). Further, the inhibition at 300 µM against hERG (KCNH2) [2] was 68%. In addition, on Motilin receptor, the EC50 amounted to 120 nM. Moreover, the inhibition at 30 µM against hERG (KCNH2) [3] is 29%. Besides, in data set [4], the Activity was determined as 87%.
The molecule `CC[C@H]1OC(=O)[C@H](C)[C@@H](O[C@H]2C[C@@](C)(OC)[C@@H](O)[C@H](C)O2)[C@H](C)[C@@H](O[C@@H]2O[C@H](C)C[C@H](N(C)C(C)C)[C@H]2O)[C@](C)(O)C[C@@H](C)[C@H](OCCCC(=O)NC)[C@H](C)[C@@H](O)[C@]1(C)O` gave an MIC against Streptococcus pneumoniae [1] of 128 µg/mL (≈ 148 µM). On hERG (KCNH2) [2], this molecule displayed an inhibition at 300 µM of 56%. In addition, at Motilin receptor, the EC50 amounted to 84 nM. The same molecule gave an inhibition at 30 µM on hERG (KCNH2) [3] of 13%. Besides, in data set [4], the Activity was determined as 79%.
In the same order, the values of `CCNC(=O)CO[C@@H]1[C@H](C)[C@@H](O)[C@](C)(O)[C@@H](CC)OC(=O)[C@H](C)[C@@H](O[C@H]2C[C@@](C)(OC)[C@@H](O)[C@H](C)O2)[C@H](C)[C@@H](O[C@@H]2O[C@H](C)C[C@H](N(C)C(C)C)[C@H]2O)[C@](C)(O)C[C@H]1C` are over 128 µg/mL, 75%, 67 nM, 24% and 89%.
In the data set on Streptococcus pneumoniae [1], `CC[C@H]1OC(=O)[C@H](C)[C@@H](O[C@H]2C[C@@](C)(OC)[C@@H](O)[C@H](C)O2)[C@H](C)[C@@H](O[C@@H]2O[C@H](C)C[C@H](N(C)C(C)C)[C@H]2O)[C@](C)(O)C[C@@H](C)[C@H](OCC(=O)NC2CCC2)[C@H](C)[C@@H](O)[C@]1(C)O` had an MIC of 128 µg/mL (≈ 146 µM). This molecule also returned an inhibition at 300 µM against hERG (KCNH2) [2] of 100%. For the same molecule, the EC50 on Motilin receptor turned out to be 28 nM. The inhibition at 30 µM at hERG (KCNH2) [3] is 64%. For the same molecule, the Activity in [4] was determined as 75%.
As for `CC[C@H]1OC(=O)[C@H](C)[C@@H](O[C@H]2C[C@@](C)(OC)[C@@H](O)[C@H](C)O2)[C@H](C)[C@@H](O[C@@H]2O[C@H](C)C[C@H](N(C)C(C)C)[C@H]2O)[C@](C)(O)C[C@@H](C)[C@H](OCC(=O)NC2CCOCC2)[C@H](C)[C@@H](O)[C@]1(C)O`, the minimum inhibitory concentration (MIC) in the data set on Streptococcus pneumoniae [1] was over 128 µg/mL. The same molecule registered an inhibition at 300 µM against hERG (KCNH2) [2] of 67%. For the same molecule, the EC50 on Motilin receptor worked out at 120 nM. Further, the inhibition at 30 µM against hERG (KCNH2) [3] is 23%. Also, in data set [4], the Activity turned out to be 88%.
For the molecule `CC[C@H]1OC(=O)[C@H](C)[C@@H](O[C@H]2C[C@@](C)(OC)[C@@H](O)[C@H](C)O2)[C@H](C)[C@@H](O[C@@H]2O[C@H](C)C[C@H](N(C)C(C)C)[C@H]2O)[C@](C)(O)C[C@@H](C)[C@H](O)[C@H](C)[C@@H](O)[C@]1(C)O` [3 9-DIHYDRO-N-DESMETHYL-N-ISOPROPYLERYTHROMYCIN A], in the data set on Streptococcus pneumoniae [1], the MIC stood at 32 µg/mL (≈ 41.9 µM). In addition, at hERG (KCNH2) [2], the inhibition at 300 µM is 100%. Further, the EC50 on Motilin receptor stood at 260 nM. In data set [5], this molecule yielded an IC50 of 10000 nM. On hERG (KCNH2) [3], the inhibition at 30 µM was determined as 80%. Further, the Ratio IC50/EC50 in data set [6] was 38. Moreover, the Activity in data set [4] stood at 85%.
With `CC[C@H]1OC(=O)[C@H](C)[C@@H](O[C@H]2C[C@@](C)(OC)[C@@H](O)[C@H](C)O2)[C@H](C)[C@@H](O[C@@H]2O[C@H](C)C[C@H](N(C)C(C)C)[C@H]2O)[C@](C)(O)C[C@@H](C)[C@H](OCC(N)=O)[C@H](C)[C@@H](O)[C@]1(C)O`, the MIC in the data set with Streptococcus pneumoniae [1] was over 128 µg/mL. The molecule also showed an inhibition at 300 µM against hERG (KCNH2) [2] of 51%. Further, the EC50 on Motilin receptor stood at 52 nM. Moreover, 30 µM produced 10% inhibition on hERG (KCNH2) [3]. The Activity in data set [4] turned out to be 92%.
The molecule `CC[C@H]1OC(=O)[C@H](C)[C@@H](O[C@H]2C[C@@](C)(OC)[C@@H](O)[C@H](C)O2)[C@H](C)[C@@H](O[C@@H]2O[C@H](C)C[C@H](N(C)C(C)C)[C@H]2O)[C@](C)(O)C[C@@H](C)[C@H](OCC(=O)NC)[C@H](C)[C@@H](O)[C@]1(C)O` registered an MIC against Streptococcus pneumoniae [1] of over 128 µg/mL. Further, the result in the data set on Moraxella catarrhalis, with Clostridium perfringens, with Streptococcus pneumoniae [7], in the data set on Lactobacillus sp., with Cutibacterium acnes and with Bacteroides fragilis was inactive. Also, the outcome in the data set on Enterococcus faecium, in the data set with Clostridioides difficile, with Staphylococcus aureus, in the data set with Staphylococcus, with Haemophilus influenzae and in the data set on Klebsiella pneumoniae was inactive. In addition, the outcome in the data set with Escherichia coli, in the data set with Corynebacterium sp., in the data set on Streptococcus equinus, with Streptococcus pyogenes, with Corynebacterium jeikeium and in the data set on Enterococcus faecalis was inactive. The result with Proteus mirabilis and in the data set with Micrococcus luteus was inactive. In addition, the EC50 at Motilin receptor stood at 58 nM. Moreover, the Activity in data set [4] stood at 89%.
As for `CC[C@H]1OC(=O)[C@H](C)[C@@H](O[C@H]2C[C@@](C)(OC)[C@@H](O)[C@H](C)O2)[C@H](C)[C@@H](O[C@@H]2O[C@H](C)C[C@H](N(C)C(C)C)[C@H]2O)[C@](C)(O)C[C@@H](C)[C@H](OCC(=O)NC2CC2)[C@H](C)[C@@H](O)[C@]1(C)O`, it took 128 µg/mL (≈ 149 µM) to inhibit growth with Streptococcus pneumoniae [1] (MIC). Besides, testing at 300 µM at hERG (KCNH2) [2] gave an inhibition of 60%. At Motilin receptor, the EC50 came to 31 nM. Also, the inhibition at 30 µM on hERG (KCNH2) [3] was determined as 23%. Besides, in data set [4], the Activity came to 82%.
